The values that follow come from ChEMBL document CHEMBL3992519 (J Med Chem, 2017).

Active and inactive are the calls of the source. No cut-off for these calls is given here. A value given as a limit tells only on which side of the number the result lay.

Data set [1] deals with Mus musculus. Put plainly: Reduction in morphine dependence expression in ICR mouse assessed as inhibition of naloxone-precipitated diarrhea at 10 mg/kg, ip administered 30 mins prior to first morphine injection each day for 5 days followed by naloxone challenge 2 hrs post last morphine dose measured over 60 mins. Format: functional, organism-based.
In data set [2] the test system is Mus musculus. Put plainly: Reduction in morphine dependence expression in ICR mouse assessed as inhibition of naloxone-precipitated body weight loss at 10 mg/kg, ip administered 30 mins prior to first morphine injection each day for 5 days followed by naloxone challenge 2 hrs post last morphine dose measured over 60 mins. Format: functional, organism-based.
Data set [3] has as its system Mus musculus. As to the kind of experiment: Reduction in morphine dependence expression in ICR mouse assessed as inhibition of naloxone-precipitated jumping behavior at 10 mg/kg, ip administered 30 mins prior to first morphine injection each day for 5 days followed by naloxone challenge 2 hrs post last morphine dose measured over 60 mins. Format: functional, organism-based.

The target of a further data set is T1, Orexin receptor type 2 (Homo sapiens, UniProt O43614).
T1 sequence (O43614 whole entry): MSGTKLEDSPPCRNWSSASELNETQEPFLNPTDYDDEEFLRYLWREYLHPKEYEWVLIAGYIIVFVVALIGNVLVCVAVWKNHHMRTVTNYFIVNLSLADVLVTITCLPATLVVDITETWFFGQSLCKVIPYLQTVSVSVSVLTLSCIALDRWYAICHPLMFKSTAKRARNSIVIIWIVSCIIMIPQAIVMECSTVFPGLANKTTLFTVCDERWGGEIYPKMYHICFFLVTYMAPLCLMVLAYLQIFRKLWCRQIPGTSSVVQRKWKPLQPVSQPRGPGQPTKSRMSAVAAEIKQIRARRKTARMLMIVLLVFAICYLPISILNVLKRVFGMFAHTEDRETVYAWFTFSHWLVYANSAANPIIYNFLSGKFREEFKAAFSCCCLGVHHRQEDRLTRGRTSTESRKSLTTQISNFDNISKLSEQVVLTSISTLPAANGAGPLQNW
As to the kind of experiment: Antagonist activity at human OX2R expressed in CHOK1 cells assessed as inhibition of orexin A-induced intracellular calcium level preincubated for 15 mins followed by orexin A addition by Fura-2-AM dye based fluorescence assay. It is filed as cell-based. The gist of the method:
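CHO cells expressing human OX1R or OX2R; calcium transient assay. IC50 came from concentration-response curves in at least three independent assays, each run in triplicate. Ki was derived by the Cheng-Prusoff equation and reported as mean ± SEM. […] Some compounds were tested as HCl, MeSO3H or 2H2SO4 salts.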

Data set [4] in a line: Solubility of the compound in water. It is filed as physicochemical. As to conditions: buffer.
Data set [5] addresses T2, Orexin/Hypocretin receptor type 1 (Homo sapiens, UniProt O43613).
T2 sequence (O43613 whole entry): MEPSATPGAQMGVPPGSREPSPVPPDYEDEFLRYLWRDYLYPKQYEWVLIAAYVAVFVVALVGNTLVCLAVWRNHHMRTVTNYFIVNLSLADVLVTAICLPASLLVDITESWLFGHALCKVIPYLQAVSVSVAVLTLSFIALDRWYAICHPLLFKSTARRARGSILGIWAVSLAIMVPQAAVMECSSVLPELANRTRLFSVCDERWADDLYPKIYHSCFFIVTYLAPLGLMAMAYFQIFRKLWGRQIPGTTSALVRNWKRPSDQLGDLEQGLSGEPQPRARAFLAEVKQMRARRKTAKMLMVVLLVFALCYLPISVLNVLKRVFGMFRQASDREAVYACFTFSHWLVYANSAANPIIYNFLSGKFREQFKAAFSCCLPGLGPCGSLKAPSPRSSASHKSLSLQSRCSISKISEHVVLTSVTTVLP
Put plainly: Antagonist activity at human OX1R expressed in CHOK1 cells assessed as inhibition of orexin A-induced intracellular calcium level preincubated for 15 mins followed by orexin A addition by Fura-2-AM dye based fluorescence assay.

A short description of data set [6]: Solubility of the compound in saline. Format: physicochemical. As to conditions: buffer.
Another data set has as its target Mu-type opioid receptor (Homo sapiens, UniProt P35372). Put plainly: Displacement of [3H]DAMGO from human mu opioid receptor expressed in CHO cell membranes by micro-beta scintillation counting method.
In data set [7] the target is Delta-type opioid receptor (Homo sapiens, UniProt P41143). As to the kind of experiment: Displacement of [3H]DPDPE from human delta opioid receptor expressed in CHO cell membranes by micro-beta scintillation counting method.
For data set [8], the target named is Kappa-type opioid receptor (Homo sapiens, UniProt P41145). Put plainly: Displacement of [3H]U69,593 from human kappa opioid receptor expressed in CHO cell membranes by micro-beta scintillation counting method.
The nature of data set [9]: Selectivity index, ratio of IC50 for human OX2R expressed in CHOK1 cells to IC50 for human OX1R expressed in CHOK1 cells.
Data set [10] addresses T3, Orexin/Hypocretin receptor type 1 (Homo sapiens) (UniProt O43613).
T3 sequence (whole entry): T2 sequence (O43613 whole entry)

Chain of Delta-type opioid receptor (P41143 whole entry): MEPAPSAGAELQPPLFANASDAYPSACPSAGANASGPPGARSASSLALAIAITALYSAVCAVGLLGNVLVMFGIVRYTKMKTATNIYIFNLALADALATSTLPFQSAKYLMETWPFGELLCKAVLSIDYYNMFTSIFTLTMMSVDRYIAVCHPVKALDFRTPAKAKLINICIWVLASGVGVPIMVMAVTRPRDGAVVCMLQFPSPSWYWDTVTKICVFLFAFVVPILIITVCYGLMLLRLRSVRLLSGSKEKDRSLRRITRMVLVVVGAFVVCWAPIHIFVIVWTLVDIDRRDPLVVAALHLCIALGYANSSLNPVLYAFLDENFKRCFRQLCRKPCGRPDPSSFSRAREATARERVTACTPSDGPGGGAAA
Chain of Mu-type opioid receptor (P35372 whole entry): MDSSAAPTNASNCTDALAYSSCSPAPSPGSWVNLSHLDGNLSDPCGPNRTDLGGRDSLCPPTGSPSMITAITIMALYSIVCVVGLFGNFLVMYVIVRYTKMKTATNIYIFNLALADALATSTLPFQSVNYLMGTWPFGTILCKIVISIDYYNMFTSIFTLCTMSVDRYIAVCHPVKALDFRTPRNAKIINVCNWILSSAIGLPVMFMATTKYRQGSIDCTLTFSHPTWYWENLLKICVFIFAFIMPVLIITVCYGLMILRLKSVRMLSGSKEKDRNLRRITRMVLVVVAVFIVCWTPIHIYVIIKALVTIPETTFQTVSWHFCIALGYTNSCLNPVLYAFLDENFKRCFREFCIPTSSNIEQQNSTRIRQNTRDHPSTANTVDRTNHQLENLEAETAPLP
Chain of Kappa-type opioid receptor (P41145 whole entry): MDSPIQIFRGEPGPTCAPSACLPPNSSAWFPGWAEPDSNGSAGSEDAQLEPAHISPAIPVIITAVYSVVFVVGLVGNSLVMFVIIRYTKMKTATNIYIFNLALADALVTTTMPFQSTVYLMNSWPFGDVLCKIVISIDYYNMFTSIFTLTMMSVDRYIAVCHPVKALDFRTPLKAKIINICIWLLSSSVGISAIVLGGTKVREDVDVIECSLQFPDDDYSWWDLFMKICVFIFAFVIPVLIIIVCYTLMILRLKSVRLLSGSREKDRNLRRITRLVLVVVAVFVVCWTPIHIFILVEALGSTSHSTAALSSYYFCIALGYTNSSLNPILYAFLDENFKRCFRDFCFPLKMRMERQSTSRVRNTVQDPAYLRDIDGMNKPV

For `COc1ccc2c3c1O[C@H]1[C@H](N(C)C(=O)/C=C/c4ccccn4)CC[C@@]4(O)[C@@H](C2)N(S(=O)(=O)c2ccccc2N(C)C)CC[C@]314`, the inhibition entry in the data set with Mus musculus [1], with Mus musculus [2] and in the data set on Mus musculus [3] was “Active” each time.

`CN(C(=O)/C=C/c1ccoc1)[C@@H]1CC[C@@]2(O)[C@H]3Cc4ccc(O)c5c4[C@@]2(CCN3CC2CC2)[C@H]1O5.Cl` [NALFURAFINE HYDROCHLORIDE]: on Orexin receptor type 2 (human), the “inhibition (INH)” value is “Not Active”. The solubility entry in data set [4] and in [6] was “Insoluble” throughout. Besides, the Ki was found to be 250 nM in data set [5], 5.99 nM at Mu-type opioid receptor and 693 nM in data set [7].

For `Cc1cc(NC(=O)Nc2ccc(N(C)C)cc2)c2cc(F)cc(F)c2n1.Cl.Cl`, the Ki was 2070 nM at Orexin receptor type 2 (read-out: Ki); 18.9 nM in data set [5]; greater than 1000 nM on Mu-type opioid receptor; greater than 1000 nM in data set [8]; greater than 1000 nM in data set [7]. In addition, the solubility result in [4] and in [6] was “Insoluble” each time. For the same compound, the “Ratio IC50” value in [9] was less than 88.4.

As to `COc1ccc2c3c1O[C@H]1[C@H](N(C)C(=O)/C=C/c4ccoc4)CC[C@@]4(O)[C@@H](C2)N(S(=O)(=O)c2ccccc2[N+](=O)[O-])CC[C@]314`, the results for the inhibitory constant (Ki) result (at Orexin receptor type 2; in data set [5]) were “Not Active” and 1.81 nM, respectively. In addition, the solubility entry in data set [4] and in data set [6] was “Insoluble” in each case. The compound also returned a Ke in [10] of 3.69 nM. Besides, the “Ratio IC50” value in data set [9] was less than 88.4.
